Screens from PubChem BioAssay.
HTRA1 inhibitor: inhibitors of human serine peptidase HTRA1. recombinant HTRA1, FP-rhodamine activity-based probe, fluorescence polarization. inhibition, % at 5.96 µM. actives 0.5% (n = 340,000). Q92743; in the data active = inhibition above about 36%
DAGLB inh: diacylglycerol lipase beta (human) inhibition. actives 0.059% (n = 340,000). AID 504411. inhibition, % at 5.17 µM. Q8NCG7. HEK293T DAGLB membrane lysate, EnzChek fluorogenic substrate; in the data active = inhibition above about 34%
Target sequence (Q8NCG7 whole entry, looked up): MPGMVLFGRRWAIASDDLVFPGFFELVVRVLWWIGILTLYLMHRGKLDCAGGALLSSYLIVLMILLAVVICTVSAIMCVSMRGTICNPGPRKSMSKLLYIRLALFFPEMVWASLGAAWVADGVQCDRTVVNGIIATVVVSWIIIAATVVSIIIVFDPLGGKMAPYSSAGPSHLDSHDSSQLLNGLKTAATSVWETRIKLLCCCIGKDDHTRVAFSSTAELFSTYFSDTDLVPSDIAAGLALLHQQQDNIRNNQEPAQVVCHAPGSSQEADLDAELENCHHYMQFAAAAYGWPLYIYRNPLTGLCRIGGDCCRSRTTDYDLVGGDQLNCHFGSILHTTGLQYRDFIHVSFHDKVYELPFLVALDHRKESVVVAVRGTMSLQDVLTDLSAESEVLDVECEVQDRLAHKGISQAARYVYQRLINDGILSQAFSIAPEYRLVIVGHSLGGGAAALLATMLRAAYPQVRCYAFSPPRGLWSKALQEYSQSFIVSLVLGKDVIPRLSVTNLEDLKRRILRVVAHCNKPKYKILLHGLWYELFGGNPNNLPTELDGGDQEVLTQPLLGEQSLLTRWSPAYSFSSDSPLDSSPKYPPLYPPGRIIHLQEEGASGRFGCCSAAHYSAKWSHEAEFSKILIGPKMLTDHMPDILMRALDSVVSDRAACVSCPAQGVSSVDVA
ABHD4 inh: ABHD4 (mouse) inhibition, primary FP screen. actives 0.54% (n = 370,000). inhibition, % at 8.92 µM. Q8VD66. purified mABHD4, FP-Rh probe fluorescence polarization;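 active = inhibition exceeding the mean over every tested compound plus 3 SD, cut at about 30% in these data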
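System: mouse ABHD4 enzyme, wild type / Medium: HEPES pH 7.0, NaCl, Pluronic buffer / Reagent: FP-Rh activity-based fluorescent probe / Control set: S159A mutant high control, sample median low control / Detection: fluorescence polarization with parallel and perpendicular emission, 525/598 nm / Schedule: 45 min + 60 min at 25 °C / Compound dosing: 8.92 µM, single dose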
TCR CD3 inh: human TCR-CD3 binding inhibition; AID 651800; actives 0.37% (n = 360,000); TAMRA-labeled TCR probe fluorescence, biochemical; inhibition, % at 9.4 µM;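 note: recombinant mutant TCR 2C K166C tagged with TAMRA read by polarization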
SIAE inh: blocks human sialic acid acetylesterase. Q9HAT2. SIAE FP-Rh probe binding, fluorescence polarization. inhibition, % at 9.66 µM. actives 0.69% (n = 370,000). AID 1053197;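 active = inhibition above a cutoff: mean of compounds within the control limits plus 3 SD of those, cut at about 17% in these data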
BSA TAMRA ctr: interferes with TAMRA-BSA probe, flagging TCR-CD3 hits; TAMRA-labeled BSA probe fluorescence counterscreen; AID 652035; actives 10% (n = 1,200); inhibition, % at 9.4 µM; shares compounds with TCR CD3 inh; in the data active = inhibition above about 23%
TCR-CD3 conf: confirmation of human TCR-CD3 interaction inhibitors. inhibition, % at 9.4 µM. actives 48% (n = 1,200). AID 652036. TAMRA-labeled TCR probe fluorescence binding assay. shares compounds with TCR CD3 inh
A number is an active result; 0 = inactive; - = not tested or not shown. An excerpt weighted towards active compounds, which were near 1.6% of everything screened. Cut-off read from the data, not from the text of the source, unless noted: active = inhibition above about 19%; inactive = the rest.

SMILES	HTRA1 inhibitor	DAGLB inh	ABHD4 inh	TCR CD3 inh	SIAE inh	BSA TAMRA ctr	TCR-CD3 conf
COc1ccccc1CC1CC(=O)N(c2cccc(Cl)c2C)C1=O (stereo not drawn)	0	0	0	19	0	0	0
C[C@@H]1CN([C@H](C)CO)C(=O)c2cc(NC(=O)Nc3ccc(C(F)(F)F)cc3)ccc2O[C@H]1CN(C)S(=O)(=O)c1cccs1	0	0	0	43	0	0	23
CC(=O)c1ccc(S(=O)(=O)Nc2cccc(-n3cnnn3)c2)cc1	0	0	0	20	0	0	0
O=C(CN1C(=O)NC2(CCCCCCC2)C1=O)NCc1ccccc1Cl	0	0	0	0	0	-	-
CCn1c(CSc2nc3ccccc3[nH]2)nc2cc(C(=O)O)ccc21	0	0	0	34	0	57	42
COc1cccc(/C=C2/SC(=S)N(CCCC(=O)Nc3ccc(O)cc3)C2=O)c1	0	0	0	0	0	-	-
COC(=O)C(NC(=O)CSc1nc(N)cc(=O)[nH]1)c1ccccc1 (stereo not drawn)	0	0	0	0	0	-	-
C[C@@H]1CN([C@H](C)CO)C(=O)c2cc(NC(=O)Nc3ccc(C(F)(F)F)cc3)ccc2O[C@H]1CN(C)Cc1ccc(Cl)c(Cl)c1	0	0	0	27	0	24	46
COc1ccc(C(C(=O)N(C)C2CCCC2)N(Cc2ccc(F)cc2)C(=O)c2ccc3ccccc3c2)cc1OC (stereo not drawn)	-	-	0	-	0	-	-
CC(C)C1O/C(=N/C(=O)Nc2ccc(Cl)c(Cl)c2)NC1=O (stereo not drawn)	0	0	0	35	0	0	0
Cn1c(SCC(=O)c2ccc(O)c(O)c2)nnc1-c1cccs1	0	0	0	23	0	0	0
O=C(NNc1ccnc2cc(Cl)ccc12)C1CCCCC1	0	0	0	0	0	-	-
Cc1ccc(-n2c(O)c(C=Nc3ccccc3-c3n[nH]c(=S)[nH]c3=O)c3ccccc3c2=O)cc1C	0	0	0	23	0	0	0
Cc1c(C(=O)N2CCC(C)CC2)oc2ccc3c(c12)C(O)CC1(CCCCC1)O3 (stereo not drawn)	0	0	0	21	0	0	0
O=C(OCC(=O)C12CC3CC(CC(C3)C1)C2)c1ccc(O)cc1	0	0	0	0	0	-	-
CCn1c(C)nc2cc(C(=O)NNC(=S)Nc3ccc(C)cc3)ccc21	0	0	0	0	0	-	-
COc1ccc(NC(=O)CCCNS(=O)(=O)c2ccc3[nH]c(=O)oc3c2)cc1OC	-	-	0	-	0	-	-
N#CC1=C(N)C(C#N)(C#N)C(c2ccc[nH]2)C2CCCC=C12 (stereo not drawn)	0	0	0	21	0	0	0
C[C@H](CO)N1C[C@H](C)[C@@H](CN(C)S(=O)(=O)c2cccs2)Oc2ccc(NC(=O)Nc3ccc(C(F)(F)F)cc3)cc2C1=O	0	0	0	28	0	0	19
O=C(NCc1cccc(Cl)c1)O[C@H]1CC[C@@]23CCCN2C(=O)CCC[C@H]3C1	-	-	0	-	0	-	-
Cc1nc(S/C(=C/c2ccc(OCc3ccc(C(=O)O)cc3)cc2)C(=O)O)n[nH]1	0	0	0	22	0	0	32
Nc1cc(=O)[nH]c(SCC(=O)NNC(=O)c2ccccc2)n1	0	0	0	22	0	0	0
Cc1cc2cc(CNC(=O)c3ccco3)ccc2n1C	0	0	0	31	0	0	0
O=C(c1ccc2c(c1)OCO2)N1CCC(Oc2cccnc2)CC1	-	-	0	-	0	-	-
CCOC(=O)c1ccc(CC(=O)c2ccc(O)cc2O)o1	0	0	0	0	0	-	-
SMILES	HTRA1 inhibitor	DAGLB inh	ABHD4 inh	TCR CD3 inh	SIAE inh	BSA TAMRA ctr	TCR-CD3 conf
COC(=O)c1ccccc1NC(=S)NC(=O)COc1ccccc1Cl	0	0	0	0	0	-	-
CCC(=O)Nc1cccc(C2=NOC3(C2)C[C@@H](C(N)=O)N(C(=O)COc2ccc(Cl)cc2)C3)c1 (stereo partly drawn)	0	0	0	0	0	-	-
CCOC(=O)c1cnc(Cc2ccccc2)[nH]c1=O	0	0	0	33	0	0	0
O=C(CCN1C(=O)/C(=C/c2ccccc2Cl)SC1=S)NNC(=O)c1cccnc1	0	0	0	0	0	-	-
CN(C(=O)[C@@H](C1CC1)[C@@H](O)c1ccc2ccccc2c1)c1ccccc1	-	-	0	-	0	-	-
COc1ccc(Cl)cc1C(=O)NNC(=O)COC(=O)c1ccc(Br)o1	0	0	0	20	0	0	0
c1ccc(-c2nc3ccccn3c2NCc2ccc3c(c2)OCO3)cc1	0	0	0	0	0	-	-
O=C(NC(=S)Nc1ccc(Br)cn1)c1cccs1	0	0	0	27	0	0	0
Cc1ccc(NC(=O)COC(=O)c2csc3c2CCC(C)C3)cc1S(=O)(=O)N1CCCCC1 (stereo not drawn)	0	0	0	19	0	0	0
CCC1=NN(C(=O)c2cccc([N+](=O)[O-])c2)C(O)(c2ccc(C)cc2)C1 (stereo not drawn)	0	0	0	30	0	0	28
O=c1c(-c2ccco2)nc2ccccc2n1C(c1ccccc1)c1nc2ccccc2[nH]1 (stereo not drawn)	-	-	0	0	0	-	-
COc1cc(/C=N/NC(=O)C(=O)/C=C2\NC(C)(C)Cc3ccccc32)ccc1O	0	0	0	26	0	0	0
O=C(COC(=O)c1cc(-c2cccs2)nn1-c1ccccc1)Nc1ccc(F)c([N+](=O)[O-])c1	0	0	0	21	0	0	0
Cc1ccc(CN2CCN(/N=C/c3ccc(C(=O)O)cc3)CC2)cc1	0	0	0	0	0	-	-
COC(=O)CSc1nnc(-c2ccc(NS(=O)(=O)c3ccc(Cl)s3)cc2)o1	-	-	0	-	0	-	-
CCNC(=S)NNC(=O)c1cccn(Cc2ccc(Cl)cc2Cl)c1=O	0	0	0	20	0	0	0
O=C(O)CC(C(=O)O)N1C(=O)/C(=C/c2ccc(-c3nc4ccccc4s3)o2)SC1=S (stereo not drawn)	0	0	38	22	0	0	26
CCOc1ccc(CC(=O)NCc2ccc3c(c2)cc(C)n3C)cc1	0	0	0	31	0	0	0
C[C@@H]1CN([C@H](C)CO)C(=O)c2cc(NC(=O)Nc3ccc(C(F)(F)F)cc3)ccc2O[C@H]1CN(C)S(=O)(=O)c1ccc(Cl)cc1	0	0	0	54	0	25	52
CC(=O)c1ccc(O)c(CC=C(C)C)c1	0	0	0	0	0	-	-
CCn1c(C)nc2cc(C(=O)NNC(=S)NC(=O)c3ccc(OC)cc3)ccc21	0	0	0	36	0	0	32
OCCN1CCN(c2cnc(-c3ccsc3)cn2)CC1	-	-	0	38	0	0	0
Cc1ccc(CN2CC(N3CCC[C@@H]3C)CS2(=O)=O)cc1 (stereo partly drawn)	-	-	0	0	0	-	-
CCCC(=O)OC12CCCN(C1)/C(=C/c1cccc(N(C)C)c1)C2 (stereo not drawn)	-	-	0	-	0	-	-
CNC(C#Cc1ccccc1)c1ccccc1C(F)(F)F (stereo not drawn)	-	-	0	-	0	-	-
C=CCn1c(C)cc(-c2csc(NC(=O)CCc3nc4ccccc4c(=O)[nH]3)n2)c1C	0	0	0	25	0	0	0
CCOc1ccc(-n2c(O)c(/C=N/NC(=O)C3COc4ccccc4O3)c3ccccc3c2=O)cc1 (stereo not drawn)	0	0	0	20	0	0	36
